Data: ChEMBL document CHEMBL2424619, “Small-molecule ligands of methyl-lysine binding proteins: optimization of selectivity for L3MBTL3” (J Med Chem, 2013)

What was measured:
TP53-binding protein 1 = TP53-binding protein 1 (Homo sapiens, UniProt Q12888); assay: Inhibition of 53BP1 (unknown origin) after 30 mins by AlphaScreen assay
How it was run: (§1)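 AlphaScreen competition with histone peptide. Compounds in 3-fold, 10-point dilutions, top 10 or 30 μM; buffer 20 mM Tris pH 8.0, 25 mM NaCl, 2 mM DTT, 0.05% Tween-20. Protein-peptide mix 30 min RT, then streptavidin donor plus nickel-chelate acceptor beads (GST acceptor beads for GST-tagged PHF23, JARID1A) 30 min RT dark. […] Protein-free His6-biotin peptide counterscreen.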

[1] = biological target: T1, E3 ubiquitin-protein ligase UHRF1 (Homo sapiens, UniProt Q96T88); assay: Inhibition of UHRF1 (unknown origin) after 30 mins by AlphaScreen assay; how it was run: as §1
T1 sequence (Q96T88 whole entry): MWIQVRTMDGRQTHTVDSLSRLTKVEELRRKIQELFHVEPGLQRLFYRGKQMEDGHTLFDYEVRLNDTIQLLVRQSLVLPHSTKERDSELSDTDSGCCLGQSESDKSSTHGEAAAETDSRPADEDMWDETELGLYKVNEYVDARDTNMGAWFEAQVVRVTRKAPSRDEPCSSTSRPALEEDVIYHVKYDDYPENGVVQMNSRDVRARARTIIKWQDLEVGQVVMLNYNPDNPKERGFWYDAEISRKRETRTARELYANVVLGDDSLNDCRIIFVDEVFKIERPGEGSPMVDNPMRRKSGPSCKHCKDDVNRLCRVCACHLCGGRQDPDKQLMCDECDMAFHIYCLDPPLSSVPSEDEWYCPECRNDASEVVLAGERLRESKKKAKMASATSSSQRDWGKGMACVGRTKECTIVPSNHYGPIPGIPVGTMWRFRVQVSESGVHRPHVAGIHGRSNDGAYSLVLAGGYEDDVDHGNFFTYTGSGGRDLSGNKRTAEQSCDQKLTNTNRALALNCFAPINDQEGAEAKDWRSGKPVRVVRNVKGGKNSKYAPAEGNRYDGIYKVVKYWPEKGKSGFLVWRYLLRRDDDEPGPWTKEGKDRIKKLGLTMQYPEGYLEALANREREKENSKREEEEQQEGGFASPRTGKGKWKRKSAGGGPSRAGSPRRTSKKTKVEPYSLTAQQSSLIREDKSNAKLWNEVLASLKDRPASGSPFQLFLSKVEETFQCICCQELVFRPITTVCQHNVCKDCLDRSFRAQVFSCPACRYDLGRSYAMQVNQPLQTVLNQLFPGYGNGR

[2] = biological target: Lysine-specific demethylase 5A (Homo sapiens, UniProt P29375); assay: Inhibition of JARID1A (unknown origin) after 30 mins by AlphaScreen assay; how it was run: as §1
PHD finger protein 23 = PHD finger protein 23 (Homo sapiens, UniProt Q9BUL5); assay: Inhibition of PHF23 (unknown origin) after 30 mins by AlphaScreen assay
How it was run: (§2)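 AlphaScreen competition with histone peptide. Compounds in 3-fold, 10-point dilutions, top 10 or 30 μM; buffer 20 mM Tris pH 8.0, 25 mM NaCl, 2 mM DTT, 0.05% Tween-20. Protein-peptide mix 30 min RT, then streptavidin donor plus nickel-chelate acceptor beads (GST acceptor beads for GST-tagged PHF23, JARID1A) 30 min RT dark. Protein-free His6-biotin peptide counterscreen.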

[3] = biological target: MBT domain-containing protein 1 (Homo sapiens, UniProt Q05BQ5); assay: Inhibition of MBTD1 (unknown origin) after 30 mins by AlphaScreen assay; how it was run: as §2
[4] = biological target: T2, Chromobox protein homolog 7 (Homo sapiens, UniProt O95931); assay: Inhibition of CBX7 (unknown origin) after 30 mins by AlphaScreen assay; how it was run: as §2
T2 sequence (O95931 whole entry): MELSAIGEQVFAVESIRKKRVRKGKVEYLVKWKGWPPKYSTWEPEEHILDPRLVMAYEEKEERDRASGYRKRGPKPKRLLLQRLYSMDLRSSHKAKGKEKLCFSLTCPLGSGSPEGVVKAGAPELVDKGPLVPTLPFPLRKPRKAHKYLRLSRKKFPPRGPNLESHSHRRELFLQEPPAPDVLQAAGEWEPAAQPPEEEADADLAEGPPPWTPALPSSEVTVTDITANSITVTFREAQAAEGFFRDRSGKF

[5] = biological target: T3, Scm-like with four MBT domains protein 1 (Homo sapiens, UniProt Q9UHJ3); assay: Inhibition of SFMBT1 (unknown origin) after 30 mins by AlphaScreen assay; how it was run: as §1
T3 sequence (Q9UHJ3 whole entry): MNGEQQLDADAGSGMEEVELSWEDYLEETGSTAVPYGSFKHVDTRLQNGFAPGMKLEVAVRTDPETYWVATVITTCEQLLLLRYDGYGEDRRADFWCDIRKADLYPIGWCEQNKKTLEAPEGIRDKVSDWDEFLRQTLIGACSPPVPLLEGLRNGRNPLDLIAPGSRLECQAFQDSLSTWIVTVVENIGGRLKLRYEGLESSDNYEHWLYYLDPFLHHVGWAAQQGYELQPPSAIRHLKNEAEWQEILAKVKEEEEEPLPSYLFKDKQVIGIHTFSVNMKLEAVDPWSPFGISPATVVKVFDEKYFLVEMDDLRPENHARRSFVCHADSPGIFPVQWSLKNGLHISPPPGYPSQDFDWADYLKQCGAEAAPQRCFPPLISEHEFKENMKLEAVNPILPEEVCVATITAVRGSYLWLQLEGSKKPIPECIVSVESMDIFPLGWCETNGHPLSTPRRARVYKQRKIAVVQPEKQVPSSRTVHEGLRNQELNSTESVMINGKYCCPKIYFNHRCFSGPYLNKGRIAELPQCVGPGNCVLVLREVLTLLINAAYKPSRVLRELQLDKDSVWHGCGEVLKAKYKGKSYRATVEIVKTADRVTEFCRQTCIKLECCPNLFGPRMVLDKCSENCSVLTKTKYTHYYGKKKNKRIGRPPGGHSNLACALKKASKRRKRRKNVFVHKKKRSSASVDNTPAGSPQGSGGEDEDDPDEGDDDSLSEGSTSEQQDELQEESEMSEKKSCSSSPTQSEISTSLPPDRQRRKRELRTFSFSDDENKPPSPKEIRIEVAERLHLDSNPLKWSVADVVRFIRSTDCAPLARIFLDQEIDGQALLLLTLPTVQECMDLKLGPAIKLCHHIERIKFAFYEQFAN

[6] = biological target: T4, Lethal(3)malignant brain tumor-like protein 4 (Homo sapiens, UniProt Q8NA19); assay: Inhibition of L3MBTL4 (unknown origin) after 30 mins by AlphaScreen assay; how it was run: as §2
T4 sequence (Q8NA19 whole entry): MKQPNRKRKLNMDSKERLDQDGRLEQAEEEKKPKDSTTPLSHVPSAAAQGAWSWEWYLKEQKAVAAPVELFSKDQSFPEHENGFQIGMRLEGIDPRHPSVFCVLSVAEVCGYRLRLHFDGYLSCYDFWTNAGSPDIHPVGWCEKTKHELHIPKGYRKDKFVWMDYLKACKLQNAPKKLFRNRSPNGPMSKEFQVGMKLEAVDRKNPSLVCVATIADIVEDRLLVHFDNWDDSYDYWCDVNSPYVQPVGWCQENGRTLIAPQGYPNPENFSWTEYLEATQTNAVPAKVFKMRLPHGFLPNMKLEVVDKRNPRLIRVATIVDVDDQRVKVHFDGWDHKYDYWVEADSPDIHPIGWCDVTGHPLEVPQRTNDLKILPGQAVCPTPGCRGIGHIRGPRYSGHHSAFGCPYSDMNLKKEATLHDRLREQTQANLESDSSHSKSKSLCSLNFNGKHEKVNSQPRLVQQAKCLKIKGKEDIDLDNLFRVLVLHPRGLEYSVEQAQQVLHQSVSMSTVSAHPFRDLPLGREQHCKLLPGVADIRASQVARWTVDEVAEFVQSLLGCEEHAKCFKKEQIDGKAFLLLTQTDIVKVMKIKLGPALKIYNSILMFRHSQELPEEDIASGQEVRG

HEK-293T = assay: Cytotoxicity against HEK293T/17 cells assessed as cell viability up to 100 uM after 24 hrs by CellTiter-Glo luminescence assay; assay type: cell-based; details: human
How it was run: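 Cell viability by CellTiter-Glo luminescence, compound tested up to 100 μM.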

[7] = biological target: T5, Lethal(3)malignant brain tumor-like protein 3 (Homo sapiens, UniProt Q96JM7); assay: Inhibition of L3MBTL3 (unknown origin) after 30 mins by AlphaScreen assay; how it was run: as §2
T5 sequence (Q96JM7 whole entry): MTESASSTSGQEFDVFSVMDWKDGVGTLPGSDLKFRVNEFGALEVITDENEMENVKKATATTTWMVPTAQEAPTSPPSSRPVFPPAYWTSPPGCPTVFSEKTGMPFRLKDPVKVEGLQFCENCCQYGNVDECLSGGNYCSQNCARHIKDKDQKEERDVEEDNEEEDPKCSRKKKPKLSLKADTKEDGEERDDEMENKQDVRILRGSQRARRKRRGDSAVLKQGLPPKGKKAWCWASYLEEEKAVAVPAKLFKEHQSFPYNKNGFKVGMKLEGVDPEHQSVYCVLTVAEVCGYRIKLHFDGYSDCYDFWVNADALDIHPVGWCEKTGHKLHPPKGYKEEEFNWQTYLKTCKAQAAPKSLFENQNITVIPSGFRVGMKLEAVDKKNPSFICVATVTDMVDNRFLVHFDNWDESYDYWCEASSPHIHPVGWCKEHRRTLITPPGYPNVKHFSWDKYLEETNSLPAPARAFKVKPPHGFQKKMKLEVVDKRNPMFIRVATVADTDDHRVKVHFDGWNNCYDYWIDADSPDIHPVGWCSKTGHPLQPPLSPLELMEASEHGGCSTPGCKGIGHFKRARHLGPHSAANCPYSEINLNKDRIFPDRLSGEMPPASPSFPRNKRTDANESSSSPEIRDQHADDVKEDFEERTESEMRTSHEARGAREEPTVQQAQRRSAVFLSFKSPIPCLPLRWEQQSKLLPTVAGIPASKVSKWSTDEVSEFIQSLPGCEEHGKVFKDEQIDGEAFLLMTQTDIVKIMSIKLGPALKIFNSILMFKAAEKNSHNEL

Sequence of TP53-binding protein 1 (Q12888 whole entry): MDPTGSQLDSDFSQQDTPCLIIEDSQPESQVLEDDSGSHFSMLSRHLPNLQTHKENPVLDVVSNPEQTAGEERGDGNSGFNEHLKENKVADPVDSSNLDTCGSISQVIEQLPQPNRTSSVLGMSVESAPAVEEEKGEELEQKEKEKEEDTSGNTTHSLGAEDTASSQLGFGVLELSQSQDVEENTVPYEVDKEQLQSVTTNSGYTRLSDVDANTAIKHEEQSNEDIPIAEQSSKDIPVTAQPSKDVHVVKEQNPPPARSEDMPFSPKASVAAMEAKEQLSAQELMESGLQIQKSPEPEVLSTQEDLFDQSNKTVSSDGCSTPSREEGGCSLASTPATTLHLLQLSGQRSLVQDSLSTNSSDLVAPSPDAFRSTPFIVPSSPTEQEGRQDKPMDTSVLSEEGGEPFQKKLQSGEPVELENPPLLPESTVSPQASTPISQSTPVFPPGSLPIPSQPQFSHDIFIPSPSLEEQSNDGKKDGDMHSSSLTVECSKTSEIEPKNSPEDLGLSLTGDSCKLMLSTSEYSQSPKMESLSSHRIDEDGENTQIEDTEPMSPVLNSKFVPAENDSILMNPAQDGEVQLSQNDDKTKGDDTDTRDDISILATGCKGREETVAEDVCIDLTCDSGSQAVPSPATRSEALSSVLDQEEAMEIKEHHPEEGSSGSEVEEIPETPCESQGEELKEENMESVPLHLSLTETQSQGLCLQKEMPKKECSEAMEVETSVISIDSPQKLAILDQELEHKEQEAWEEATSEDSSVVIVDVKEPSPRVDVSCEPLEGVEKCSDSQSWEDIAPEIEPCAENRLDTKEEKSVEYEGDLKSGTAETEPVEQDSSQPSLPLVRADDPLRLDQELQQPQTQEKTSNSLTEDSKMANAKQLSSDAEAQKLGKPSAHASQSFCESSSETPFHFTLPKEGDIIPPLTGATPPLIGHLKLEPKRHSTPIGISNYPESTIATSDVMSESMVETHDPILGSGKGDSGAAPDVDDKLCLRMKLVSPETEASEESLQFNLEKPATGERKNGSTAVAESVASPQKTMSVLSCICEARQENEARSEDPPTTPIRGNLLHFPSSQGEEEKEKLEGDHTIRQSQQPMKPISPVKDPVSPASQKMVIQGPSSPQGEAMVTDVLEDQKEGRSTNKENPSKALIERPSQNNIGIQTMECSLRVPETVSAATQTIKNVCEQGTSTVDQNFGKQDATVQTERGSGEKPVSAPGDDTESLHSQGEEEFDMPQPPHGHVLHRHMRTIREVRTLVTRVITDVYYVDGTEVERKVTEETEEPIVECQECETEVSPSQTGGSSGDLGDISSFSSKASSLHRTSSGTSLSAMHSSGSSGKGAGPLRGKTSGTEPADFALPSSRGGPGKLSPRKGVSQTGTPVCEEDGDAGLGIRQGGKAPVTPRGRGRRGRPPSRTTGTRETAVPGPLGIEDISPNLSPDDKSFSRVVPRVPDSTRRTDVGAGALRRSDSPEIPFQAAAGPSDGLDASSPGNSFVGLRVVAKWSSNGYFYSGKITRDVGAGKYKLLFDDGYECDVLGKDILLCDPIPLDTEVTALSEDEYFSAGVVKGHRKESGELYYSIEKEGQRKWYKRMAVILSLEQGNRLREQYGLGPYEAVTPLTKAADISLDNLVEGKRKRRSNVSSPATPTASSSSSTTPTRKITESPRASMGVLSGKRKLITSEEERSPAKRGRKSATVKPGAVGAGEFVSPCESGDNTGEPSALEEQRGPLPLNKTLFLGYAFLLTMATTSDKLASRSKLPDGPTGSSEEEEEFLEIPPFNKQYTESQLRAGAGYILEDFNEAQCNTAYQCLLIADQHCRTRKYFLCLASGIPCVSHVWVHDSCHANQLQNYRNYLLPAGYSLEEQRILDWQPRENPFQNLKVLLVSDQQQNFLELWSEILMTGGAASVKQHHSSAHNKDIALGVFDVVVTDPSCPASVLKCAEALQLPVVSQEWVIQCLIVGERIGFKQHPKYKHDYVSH
Sequence of MBT domain-containing protein 1 (Q05BQ5 whole entry, the tested form may be a part): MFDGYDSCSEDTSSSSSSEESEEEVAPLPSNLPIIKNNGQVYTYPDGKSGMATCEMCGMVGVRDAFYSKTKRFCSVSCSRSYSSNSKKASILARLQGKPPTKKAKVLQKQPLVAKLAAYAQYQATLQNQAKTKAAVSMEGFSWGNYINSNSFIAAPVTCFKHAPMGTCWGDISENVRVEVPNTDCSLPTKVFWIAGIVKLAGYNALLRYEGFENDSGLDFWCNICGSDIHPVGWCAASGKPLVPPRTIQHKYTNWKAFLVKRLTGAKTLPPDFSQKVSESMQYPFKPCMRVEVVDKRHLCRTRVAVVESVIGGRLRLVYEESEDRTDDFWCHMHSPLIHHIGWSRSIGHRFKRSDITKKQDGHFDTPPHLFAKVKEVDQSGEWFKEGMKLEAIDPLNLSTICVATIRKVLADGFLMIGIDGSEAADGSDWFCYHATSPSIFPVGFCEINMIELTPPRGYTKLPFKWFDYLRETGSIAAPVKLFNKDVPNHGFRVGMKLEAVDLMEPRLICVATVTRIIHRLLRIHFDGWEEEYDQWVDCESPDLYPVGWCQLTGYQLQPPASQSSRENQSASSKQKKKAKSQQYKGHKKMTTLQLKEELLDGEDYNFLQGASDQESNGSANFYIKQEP
Sequence of PHD finger protein 23 (Q9BUL5 whole entry): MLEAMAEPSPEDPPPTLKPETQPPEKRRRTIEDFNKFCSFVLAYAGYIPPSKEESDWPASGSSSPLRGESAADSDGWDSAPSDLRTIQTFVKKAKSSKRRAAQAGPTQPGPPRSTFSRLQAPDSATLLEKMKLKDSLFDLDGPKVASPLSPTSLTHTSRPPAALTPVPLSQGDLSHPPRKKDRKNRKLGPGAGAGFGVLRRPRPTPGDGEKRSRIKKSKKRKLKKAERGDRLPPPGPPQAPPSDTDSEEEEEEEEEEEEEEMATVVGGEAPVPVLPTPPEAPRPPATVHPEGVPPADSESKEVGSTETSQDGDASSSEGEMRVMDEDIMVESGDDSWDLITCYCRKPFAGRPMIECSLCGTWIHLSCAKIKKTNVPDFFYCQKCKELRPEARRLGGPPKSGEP
Sequence of Lysine-specific demethylase 5A (P29375 whole entry): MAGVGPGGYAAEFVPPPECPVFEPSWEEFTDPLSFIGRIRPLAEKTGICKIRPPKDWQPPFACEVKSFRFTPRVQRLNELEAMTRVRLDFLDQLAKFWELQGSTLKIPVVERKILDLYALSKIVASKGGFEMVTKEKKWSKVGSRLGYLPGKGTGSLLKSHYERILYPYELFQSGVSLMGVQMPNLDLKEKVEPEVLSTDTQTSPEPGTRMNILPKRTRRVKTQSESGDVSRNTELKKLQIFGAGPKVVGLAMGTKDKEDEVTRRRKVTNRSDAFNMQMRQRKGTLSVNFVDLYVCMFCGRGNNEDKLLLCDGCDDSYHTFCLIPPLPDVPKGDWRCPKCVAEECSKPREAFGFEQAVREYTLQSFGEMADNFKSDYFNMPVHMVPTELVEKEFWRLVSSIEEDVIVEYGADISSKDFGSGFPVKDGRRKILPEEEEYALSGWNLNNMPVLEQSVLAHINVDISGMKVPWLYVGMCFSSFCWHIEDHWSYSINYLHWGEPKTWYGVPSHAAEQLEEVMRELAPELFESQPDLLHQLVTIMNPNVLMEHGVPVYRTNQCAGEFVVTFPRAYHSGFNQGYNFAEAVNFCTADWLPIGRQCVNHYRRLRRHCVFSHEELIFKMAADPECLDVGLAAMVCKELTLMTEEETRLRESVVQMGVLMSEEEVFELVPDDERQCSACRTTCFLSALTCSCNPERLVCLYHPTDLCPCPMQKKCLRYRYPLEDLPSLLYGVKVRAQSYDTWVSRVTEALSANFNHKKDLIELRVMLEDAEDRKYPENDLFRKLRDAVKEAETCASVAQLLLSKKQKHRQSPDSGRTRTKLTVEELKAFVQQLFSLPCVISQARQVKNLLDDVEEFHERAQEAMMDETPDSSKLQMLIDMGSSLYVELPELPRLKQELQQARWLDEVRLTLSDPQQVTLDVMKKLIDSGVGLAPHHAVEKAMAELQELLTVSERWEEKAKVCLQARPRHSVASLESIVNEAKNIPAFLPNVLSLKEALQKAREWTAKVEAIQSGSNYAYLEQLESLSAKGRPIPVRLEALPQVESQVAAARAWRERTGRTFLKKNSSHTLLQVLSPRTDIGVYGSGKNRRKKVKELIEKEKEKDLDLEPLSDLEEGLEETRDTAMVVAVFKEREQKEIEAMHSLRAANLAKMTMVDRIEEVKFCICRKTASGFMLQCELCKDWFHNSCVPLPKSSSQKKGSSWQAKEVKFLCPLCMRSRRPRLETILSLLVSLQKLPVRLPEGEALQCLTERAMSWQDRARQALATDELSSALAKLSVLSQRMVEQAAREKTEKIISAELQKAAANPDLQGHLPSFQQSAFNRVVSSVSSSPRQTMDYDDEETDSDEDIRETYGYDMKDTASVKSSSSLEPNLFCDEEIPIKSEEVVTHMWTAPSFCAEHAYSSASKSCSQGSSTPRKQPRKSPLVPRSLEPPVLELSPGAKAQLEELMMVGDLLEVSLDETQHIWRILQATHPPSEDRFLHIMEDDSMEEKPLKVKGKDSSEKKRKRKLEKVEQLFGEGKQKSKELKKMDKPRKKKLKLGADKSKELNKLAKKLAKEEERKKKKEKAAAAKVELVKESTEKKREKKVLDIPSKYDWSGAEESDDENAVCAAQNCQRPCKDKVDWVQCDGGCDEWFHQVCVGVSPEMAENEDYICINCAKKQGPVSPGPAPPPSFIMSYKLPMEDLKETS

SMILES | IC50 (TP53-binding protein 1) [µM] | IC50 [1] [µM] | IC50 [7] [µM] | also measured
O=C(c1ccc(C(=O)N2CCN(C3CCCC3)CC2)cc1)N1CCC(N2CCCC2)CC1 | > 10 | > 10 |  | 
O=C(c1ccc(C(=O)N2CCC(N3CCCC3)CC2)cc1)N1CCC(N2CCCC2)CC1 | > 10 | > 10 |  | IC50 [2]: > 10 µM; IC50 (PHD finger protein 23): > 10 µM; IC50 [3]: > 10 µM; IC50 [4]: > 10 µM; IC50 [5]: > 10 µM; IC50 [6]: > 10 µM; Activity (HEK-293T): Non-toxic
CCN1Cc2ccc(NC(=O)c3cccc(Br)c3)cc2C1 |  |  | 1.2 | 
O=C(c1cccc(Br)c1)N1CCC(N2CCCC2)CC1 |  |  | 4.1 | 
O=C(c1cccc(Br)c1)N1CC2CCC(C1)C2N1CCCC1 (centres undefined) |  |  | 3.2 | 
